# In ChEMBL document CHEMBL1154210, “Reversal of fluconazole resistance by sulfated sterols from the marine sponge Topsentia sp” (J Nat Prod, 2009):
# Activity calls are given as the source filed them. The rule behind the calls is not given here.
# What was measured:
# Nakaseomyces glabratus = test: Antimicrobial activity against Candida glabrata; assay type: functional, organism-based
# Cryptococcus neoformans = test: Antimicrobial activity against Cryptococcus neoformans; assay type: functional, organism-based
# Plasmodium falciparum [1] = test: Antiprotozoal activity Plasmodium falciparum D6; assay type: functional, organism-based
# Vero [2] = test: Cytotoxicity against african green monkey Vero cells at 11.2 uM after 48 hrs by neutral red assay; assay type: cell-based; conditions: chlorocebus sabaeus
# Leishmania donovani = test: Antiprotozoal activity Leishmania donovani by Alamar blue assay; assay type: functional, organism-based
# Staphylococcus aureus = test: Antimicrobial activity against methicillin resistant Staphylococcus aureus; assay type: functional, organism-based
# Pichia kudriavzevii = test: Antimicrobial activity against Candida Krusei; assay type: functional, organism-based
# [3] = system: Mycobacterium intracellulare; test: Antimicrobial activity against Mycobacterium intracellular; assay type: functional, organism-based
# Plasmodium falciparum [4] = test: Antiprotozoal activity Plasmodium falciparum W2; assay type: functional, organism-based
# Candida albicans [5] = test: Antimicrobial activity against fluconazole-resistant Candida albicans 1758 over expressing MDR1 at 5.7 uM ater 24 hrs in presence of fluconazole; assay type: functional
# Outline: (§1)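 Broth microdilution in YPD with C. albicans inoculum at 1 × 10^4 CFU/mL final; samples diluted in 0.9% saline. Fluconazole in DMSO at ~1/3rd its IC50, with DMSO-only duplicates. OD 630 nm read before and after 37 °C for 24 h. A checkerboard of sample × fluconazole gave FIC = sum of combination/alone IC50 ratios for each agent.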
# Candida albicans [6] = test: Antimicrobial activity against Fluconazole susceptible Candida albicans 1587 at 5.7 uM ater 24 hrs in presence of fluconazole; assay type: functional; outline: as §1
# Saccharomyces cerevisiae [7] = test: Antimicrobial activity against azole-resistant Saccharomyces cerevisiae expressing null pump at 26 uM after 40 to 48 hrs in presence of fluconazole; assay type: functional
# Outline: (§2)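 S. cerevisiae strains (MDR1-overexpressing or null pump) inoculated in YPD at 1 × 10^4 CFU/mL final into saline-diluted samples. Fluconazole in DMSO at ~1/10th its IC50, with DMSO-only duplicates. Absorbance at 630 nm read before and after 40–48 h at 30 °C. Checkerboard IC50s combined into FIC (combination/alone ratios summed).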
# Candida albicans [8] = test: Antimicrobial activity against fluconazole-susceptible Candida albicans isolate 1 at 26 uM ater 24 hrs in presence of fluconazole; assay type: functional
# Outline: (§3)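 C. albicans isolates #1 and #17 in YPD at 1 × 10^4 CFU/mL final with saline-diluted samples plus fluconazole (DMSO) at ~1/3rd its IC50. 630 nm readings taken before and after 24 h at 37 °C. FIC was derived from checkerboard IC50s of each agent alone and in combination.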
# Candida albicans [9] = test: Antimicrobial activity against fluconazole-resistant Candida albicans isolate 17 at 26 uM ater 24 hrs in presence of fluconazole; assay type: functional; outline: as §3
# Saccharomyces cerevisiae [10] = test: Antimicrobial activity against azole-resistant Saccharomyces cerevisiae expressing MDR1 at 26 uM after 40 to 48 hrs in presence of fluconazole; assay type: functional; outline: as §2
# Saccharomyces cerevisiae [11] = test: Antimicrobial activity against azole-resistant Saccharomyces cerevisiae expressing CDR1 efflux pump at 26 uM after 40 to 48 hrs in presence of fluconazole; assay type: functional
# Outline: (§4)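 Checkerboard combination in S. cerevisiae CDR1 efflux pump strain: compound diluted in 0.9% saline, crossed with FLU (in DMSO) over all concentration pairs; inoculum in YPD broth at 1 × 10^4 CFU/mL; incubated 30 °C for 40–48 h; growth read at 630 nm before and after incubation. FIC = (IC50 combined/IC50 alone) summed for compound and FLU.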
# Candida albicans [12] = test: Antimicrobial activity against fluconazole-resistant Candida albicans 1758 over expressing MDR1 at 194 uM ater 24 hrs in presence of fluconazole; assay type: functional; outline: as §1
# Saccharomyces cerevisiae [13] = test: Antimicrobial activity against azole-resistant Saccharomyces cerevisiae expressing null pump at 13 uM after 40 to 48 hrs in presence of fluconazole; assay type: functional; outline: as §2
# Candida albicans [14] = test: Antimicrobial activity against fluconazole-resistant Candida albicans isolate 17 at 13 uM ater 24 hrs in presence of fluconazole; assay type: functional; outline: as §3
# Candida albicans [15] = test: Antimicrobial activity against Fluconazole susceptible Candida albicans 1587 at 194 uM ater 24 hrs in presence of fluconazole; assay type: functional; outline: as §1
# Candida albicans [16] = test: Antimicrobial activity against fluconazole-susceptible Candida albicans isolate 1 at 13 uM ater 24 hrs in presence of fluconazole; assay type: functional; outline: as §3
# Vero [17] = test: Cytotoxicity against african green monkey Vero cells at 9.25 uM after 48 hrs by neutral red assay; assay type: cell-based; conditions: chlorocebus sabaeus
# Saccharomyces cerevisiae [18] = test: Antimicrobial activity against azole-resistant Saccharomyces cerevisiae expressing MDR1 at 13 uM after 40 to 48 hrs in presence of fluconazole; assay type: functional; outline: as §2
# Saccharomyces cerevisiae [19] = test: Antimicrobial activity against azole-resistant Saccharomyces cerevisiae expressing CDR1 efflux pump at 13 uM after 40 to 48 hrs in presence of fluconazole; assay type: functional; outline: as §4
# Candida albicans [20] = test: Antimicrobial activity against fluconazole-susceptible Candida albicans 1587 at 189 uM ater 24 hrs in presence of fluconazole; assay type: functional; outline: as §1
# Candida albicans [21] = test: Antimicrobial activity against fluconazole-resistant Candida albicans 1758 over expressing MDR1 at 189 uM ater 24 hrs in presence of fluconazole; assay type: functional; outline: as §1
# Vero [22] = test: Cytotoxicity against african green monkey Vero cells at 9 uM after 48 hrs by neutral red assay; assay type: cell-based; conditions: chlorocebus sabaeus
SMILES,Activity (Nakaseomyces glabratus),Activity (Cryptococcus neoformans),Activity (Plasmodium falciparum [1]),Activity (Leishmania donovani),Activity (Staphylococcus aureus),Activity (Pichia kudriavzevii),Activity [3],Activity (Plasmodium falciparum [4]),fractional inhibitory concentration index (FICI) (Saccharomyces cerevisiae [13]),fractional inhibitory concentration index (FICI) (Candida albicans [14]),fractional inhibitory concentration index (FICI) (Candida albicans [16]),fractional inhibitory concentration index (FICI) (Saccharomyces cerevisiae [18]),fractional inhibitory concentration index (FICI) (Saccharomyces cerevisiae [19]),further results
C/C=C(\CC[C@](C)(O)[C@H]1[C@@H](O)C[C@H]2[C@@H]3CCc4cc(O)ccc4[C@H]3CC[C@@]21C)C(C)C [GEODISTEROL],inactive,inactive,inactive,inactive,inactive,inactive,inactive,inactive,–,–,–,–,–,Activity (Vero [2]): Non-toxic
CC(C)[C@@H]1OC(=O)[C@@H](Cc2ccccc2)N(C)C(=O)[C@H](C(C)C)OC(=O)[C@@H](Cc2ccccc2)N(C)C(=O)[C@H](C(C)C)OC(=O)[C@@H](Cc2ccccc2)N(C)C1=O [BEAUVERICIN],–,–,–,–,–,–,–,–,–,–,–,–,–,fractional inhibitory concentration index (FICI) (Candida albicans [5]): 2.8; fractional inhibitory concentration index (FICI) (Candida albicans [6]): 0.5; fractional inhibitory concentration index (FICI) (Saccharomyces cerevisiae [7]): 3.38; fractional inhibitory concentration index (FICI) (Candida albicans [8]): 0.5; fractional inhibitory concentration index (FICI) (Candida albicans [9]): 0.7; fractional inhibitory concentration index (FICI) (Saccharomyces cerevisiae [10]): 2.28; fractional inhibitory concentration index (FICI) (Saccharomyces cerevisiae [11]): 0.04
C=C(CC[C@](C)(O)[C@H]1[C@@H](O)C[C@H]2[C@@H]3CCc4cc(OS(=O)(=O)[O-])ccc4[C@H]3CC[C@@]21C)C(C)C.[Na+],inactive,inactive,inactive,inactive,inactive,inactive,inactive,inactive,0.75,1.8,1.7,0.15,1.34,fractional inhibitory concentration index (FICI) (Candida albicans [12]): 0.2; fractional inhibitory concentration index (FICI) (Candida albicans [15]): 1.6; Activity (Vero [17]): Non-toxic
C/C=C(\CC[C@](C)(O)[C@H]1[C@@H](O)C[C@H]2[C@@H]3CCc4cc(OS(=O)(=O)[O-])ccc4[C@H]3CC[C@@]21C)C(C)C.[Na+],inactive,inactive,inactive,inactive,inactive,inactive,inactive,inactive,1.1,1.3,1.5,0.08,1.04,fractional inhibitory concentration index (FICI) (Candida albicans [20]): 1.7; fractional inhibitory concentration index (FICI) (Candida albicans [21]): 0.2; Activity (Vero [22]): Non-toxic
